Experimental data as given in ChEMBL document CHEMBL2146400, “Antiophidic solanidane steroidal alkaloids from Solanum campaniforme” (J Nat Prod, 2011).
Active and inactive are the calls of the source. The calls are words filed in the database; no cut-off is given here.

How the values were obtained:
[1] = molecular target: T1, Basic phospholipase A2 homolog BnSP-7 (Bothropoides pauloensis) (UniProt Q9IAT9); experiment: Inhibition of Phospholipase A2 Asp49 in Bothropoides pauloensis at 1:1 venom to drug ratio incubated up to 40 mins using 4N3OBA substrate by multiwell plate reader method; conditions: Bothrops pauloensis
T1 sequence (whole entry): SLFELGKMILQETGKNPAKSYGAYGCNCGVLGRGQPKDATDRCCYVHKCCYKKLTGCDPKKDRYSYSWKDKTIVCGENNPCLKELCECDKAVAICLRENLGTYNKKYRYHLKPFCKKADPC
Summary of the method: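 Whole venom (1 mg/mL), alone or preincubated 1:1 (w:w) with compound, was added to Tris-HCl 0.1 M, Ca2+ 0.01 M, pH 8.0, with 4-nitro-3-octanoyloxybenzoic acid substrate. Mixture was kept at 37 °C up to 40 min, reading A425 every 5 min. V0 came from the absorbance increase after 20 min.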

Bothrops pauloensis [2] = experiment: Antiophidic activity against Bothropoides pauloensis venom-induced myotoxicity in Swiss mouse assessed as creatine kinase level at 50 ug preincubated with venom for 30 mins before venom injection measured 2 to 48 hrs post dose; format: functional
Summary of the method: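 Injected mixture was 50 μg venom with 50 μg alkaloid in 50 μL 1% DMSO–PBS (pH 7.2), preincubated 30 min at 37 °C; vehicle controls. Retro-orbital blood was taken at 2, 4, 8, 24 and 48 h. Plasma creatine kinase was measured by UV kit, in U/L (1 U = 1 μmol NADH/min at 37 °C). Mean ± SEM.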

HCT-8 = experiment: Antiproliferative activity against human HCT8 cells; format: functional, cell-based
Bothrops pauloensis [3] = experiment: Antihemorrhagic activity against Bothropoides pauloensis venom-induced hemorrhage in Swiss mouse assessed as decrease in hemorrhagic area at 50 ug preincubated with venom for 30 mins before venom injection measured 2 hrs post dose; format: functional
Summary of the method: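 Mice received 50 μL of 1% DMSO–PBS (pH 7.2) holding 50 μg B. pauloensis venom plus 50 μg alkaloid, preincubated 30 min at 37 °C. Vehicle-only negative controls. Five animals were killed at 2 h, and the inner dorsal skin was photographed. Hemorrhagic area was measured in mm2. Mean ± SEM, ANOVA with Dunnett's test.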

Bothrops pauloensis [4] = experiment: Antihemorrhagic activity against Bothropoides pauloensis venom-induced hemorrhage in Swiss mouse assessed as reduction in intensity of hemorrhage area at 50 ug preincubated with venom for 30 mins before venom injection measured 2 hrs post dose; format: functional
Summary of the method: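 Venom (50 μg) was premixed with 50 μg alkaloid in 50 μL 1% DMSO–PBS, pH 7.2, and held 30 min at 37 °C before injection. At 2 h, five mice were killed and the inner dorsal skin was imaged. Intensity I = A × (N − H): A is area in mm2, N and H are mean colour intensity of normal and hemorrhagic skin. ANOVA/Dunnett.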

SF-295 = experiment: Antiproliferative activity against human SF295 cells; format: functional, cell-based
HL-60 = experiment: Antiproliferative activity against human HL60 cells; format: functional, cell-based
[5] = Fntinecrotizing activity against Bothropoides pauloensis venom-induced hemorrhage in Swiss mouse assessed as reduction in skin necrotic regions at 50 ug preincubated with venom for 30 mins before venom injection measured 2 hrs post dose; format: ADME, tissue-based, Skin of body; conditions: bothrops pauloensis, in vivo
MDA-MB-435 = experiment: Antiproliferative activity against human MDA-MB-435 cells; format: functional, cell-based

Row | Compound | inhibition [1] | Activity (Bothrops pauloensis [2]) | Activity (HCT-8) | Activity (Bothrops pauloensis [3]) | Activity (Bothrops pauloensis [4]) | Activity (SF-295) | Activity (HL-60) | Activity [5] | Activity (MDA-MB-435)
1 | C[C@H]1C[C@H]2O[C@]23[C@@H](C)[C@H]2[C@H](C[C@H]4[C@@H]5CCC6=CC(=O)C=C[C@]6(C)C5=CC[C@]24C)N3C1 | inactive | Active | inactive | Active | Active | inactive | inactive | Active | inactive
2 | C[C@H]1C[C@H]2O[C@]23[C@@H](C)[C@H]2[C@H](C[C@H]4[C@@H]5CCC6=CC(=O)C=C[C@]6(C)[C@H]5CC[C@]24C)N3C1 (relative stereo) | inactive | Active | inactive | Active | Active | inactive | inactive | Active | inactive
3 | Cc1ccc(O)cc1CC[C@@H]1[C@@H](O)CC[C@]2(C)[C@@H]3[C@H](C[C@@H]12)N1C[C@@H](C)C[C@H]2O[C@]21[C@H]3C (relative stereo) | inactive | Active | inactive | – | – | inactive | inactive | – | inactive
